Reference: ChEMBL document CHEMBL3352278, “Design and discovery of 5-hydroxy-6-oxo-1,6-dihydropyrimidine-4-carboxamide inhibitors of HIV-1 integrase” (Bioorg Med Chem, 2014)

Tests used:
[1] = Therapeutic index, ratio of CC50 for human MT4 cells to EC50 for HIV1 3B infected in human MT4 cells; format: cell-based; conditions: HIV1 3B infected MT4 cells, read-out: Ratio CC50/EC50
In short: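 Computed as CC50/EC50, both from parallel MTT assays in MT-4 cells, with and without infection by 100–300 CCID50 HIV-1 IIIB, using 5-fold serial compound dilutions.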

[2] = target: T1, Human immunodeficiency virus type 1 integrase (Human immunodeficiency virus 1, UniProt Q7ZJM1); assay: Inhibition of HIV1 recombinant wild type integrase 3'-processing activity by gel-based assays
[3] = Retention time of the compound by HPLC; format: physicochemical
[4] = test system: Human immunodeficiency virus 1; assay: Antiviral activity against wild-type HIV1 3B infected in human MT4 cells assessed as inhibition of viral cytopathic effect by MTT assay; format: functional, organism-based; conditions: Human immunodeficiency virus 1, 3B
In short: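 MT-4 cells infected with 100–300 CCID50 of titrated HIV-1 IIIB stock in the presence of 5-fold serial dilutions of compound (DMSO stocks, diluted in DMSO). Protection against virus-induced cytopathic effect read by MTT; EC50 taken as the concentration giving 50% protection.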

[5] = target: T1, Human immunodeficiency virus type 1 integrase; assay: Inhibition of HIV1 recombinant wild type integrase strand transfer activity by gel-based assay
[6] = Cytotoxicity against human MT4 cells assessed as cell viability by MTT assay; format: cell-based
In short: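 Uninfected MT-4 cells run in parallel with the antiviral assay, exposed to 5-fold serial dilutions of compound. Viability read by MTT; CC50 is the concentration reducing viability by 50%.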

T1 sequence (Q7ZJM1 whole entry): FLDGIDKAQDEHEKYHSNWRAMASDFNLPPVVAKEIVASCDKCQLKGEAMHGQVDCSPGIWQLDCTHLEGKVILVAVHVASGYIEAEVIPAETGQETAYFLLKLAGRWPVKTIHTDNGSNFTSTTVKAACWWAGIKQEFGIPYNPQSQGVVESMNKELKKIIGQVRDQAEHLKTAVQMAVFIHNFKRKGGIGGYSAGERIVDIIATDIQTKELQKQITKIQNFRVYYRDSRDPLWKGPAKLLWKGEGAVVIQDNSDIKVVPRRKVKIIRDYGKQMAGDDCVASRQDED

| Compound | IC50 [2] [µM] | Retention_time [3] [min] | IC50 [5] [µM] | selectivity ratio [1] | EC50 [4] [µM] | CC50 [6] [µM] |
| --- | --- | --- | --- | --- | --- | --- |
| O=C(NCc1ccc(F)cc1)c1nc(Cc2ccc(F)cc2)[nH]c(=O)c1O | > 20 | 2.989 | 10 |  |  |  |
| O=C(NCc1ccc(F)cc1)c1nc(-c2ccccc2)[nH]c(=O)c1O | 17 | 2.378 | 1 |  |  |  |
| O=C(NCc1ccc(O)cc1)c1nc(-c2ccc(F)cc2)[nH]c(=O)c1O | > 20 | 2.846 | 6 | 7 | 6.71 | 49 |
| O=C(NCc1ccc(F)c(F)c1)c1nc(-c2ccc(F)cc2)[nH]c(=O)c1O | 17 | 4.39 | 1 | 6 | 5.17 | 31 |
| O=C(NCCc1ccc(F)cc1)c1nc(-c2ccc(F)cc2)[nH]c(=O)c1O | 17 | 4.748 | 4 |  | > 30 | 30 |
| O=C(NCc1cccc(Cl)c1)c1nc(-c2ccc(F)cc2)[nH]c(=O)c1O | 20 | 5.251 | 1.4 | 18 | 1.91 | 35 |
| O=C(NCc1cccc(F)c1)c1nc(-c2ccc(F)cc2)[nH]c(=O)c1O | 20 | 4.349 | 3 | 7 | 7.34 | 49.5 |
| O=C(NCc1ccccc1)c1nc(-c2ccccc2)nc(O)c1O | > 20 | 2.288 | 8 | 9 | 5.65 | 50.7 |
| O=C(NCc1ccccc1F)c1nc(-c2ccc(F)cc2)[nH]c(=O)c1O | 20 | 2.395 | 7 | 4 | 7.81 | 28.5 |

Stronger by IC50 [2], values ahead:

| IC50 [2] [µM] | Retention_time [3] [min] | IC50 [5] [µM] | Compound | selectivity ratio [1] | EC50 [4] [µM] | CC50 [6] [µM] |
| --- | --- | --- | --- | --- | --- | --- |
| 16 | 2.949 | 2 | O=C(NCc1ccc(F)cc1)c1nc(-c2ccccc2F)[nH]c(=O)c1O |  |  |  |
| 16 | 6.437 | 0.5 | Cc1ccc(CNC(=O)c2nc(-c3ccc(F)cc3)[nH]c(=O)c2O)cc1C | 12 | 2.7 | 33.5 |
| 16 | 4.134 | 2 | COc1ccc(CNC(=O)c2nc(-c3ccc(F)cc3)[nH]c(=O)c2O)cc1 | 6 | 7.61 | 44 |
| 14 | 3.549 | 8 | O=C(NCc1cc(F)c(F)c(F)c1)c1nc(-c2ccc(F)cc2)[nH]c(=O)c1O | 7 | 4.64 | 34.5 |
| 13 | 2.309 | 1.4 | O=C(NCc1cccc(Cl)c1F)c1nc(-c2ccc(F)cc2)[nH]c(=O)c1O | 18 | 2.61 | 48 |
| 12 | 4.075 | 0.6 | O=C(NCc1ccc(F)cc1)c1nc(-c2ccc(F)cc2)[nH]c(=O)c1O | 26 | 1.72 | 44 |
| 11 | 5.373 | 0.5 | O=C(NCc1ccc(Br)cc1)c1nc(-c2ccc(F)cc2)[nH]c(=O)c1O | 4 | 11 | 47.5 |
| 9 | 5.03 | 0.8 | O=C(NCc1ccc(Cl)cc1)c1nc(-c2ccc(F)cc2)[nH]c(=O)c1O | 5 | 8.1 | 44 |
| 6 | 3.56 | 4 | O=C(NCc1ccc(F)c(Cl)c1)c1nc(-c2ccc(F)cc2)[nH]c(=O)c1O | 35 | 1.3 | 45.5 |
| 5 | 2.379 | 1 | O=C(NCc1ccc(F)cc1)c1nc(-c2cccc(F)c2)[nH]c(=O)c1O |  |  |  |
| 5 | 2.306 | 2 | O=C(NCc1ccc(F)cc1)c1nc(-c2ccc(Cl)cc2)[nH]c(=O)c1O |  |  |  |
| 3 | 2.385 | 1 | O=C(NCc1ccc(F)cc1)c1nc(-c2ccc(Br)cc2)[nH]c(=O)c1O |  |  |  |
